Test system: MS2 coat protein
Assay: apparent Kd, MS2 coat protein; higher = weaker binding; RNA-MaP array
Summary of the method: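 In Tris-HCl pH 7.5 buffer with KCl, MgCl2, BSA, DTT, tRNA and Tween20, with or without input ligand, fluorescently labeled MS2 coat protein at 1.5 nM to 3 μM was incubated at room temperature with designed RNAs. The RNAs had been transcribed on an Illumina sequencing chip from sequenced DNA templates, and incubation ran 0.8–1.5 h at the lowest to 10–20 min at the highest concentrations. Apparent Kd is the median of binding-curve fits for individual clusters. Designs measured on fewer than 10 clusters were excluded.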

[1] = designed as: ON switch for flavin mononucleotide, no ligand
[2] = ligand present: flavin mononucleotide, designed as: ON switch for flavin mononucleotide
[3] = designed as: OFF switch for theophylline, no ligand
[4] = ligand present: theophylline, designed as: OFF switch for theophylline
[5] = designed as: OFF switch for flavin mononucleotide, no ligand
[6] = ligand present: flavin mononucleotide, designed as: OFF switch for flavin mononucleotide
[7] = designed as: ON switch for tryptophan, no ligand
[8] = ligand present: tryptophan, designed as: ON switch for tryptophan

## AAUACACUUGAGAAGGCCCAAACAUGAGGAUCACCCAUGUGACAUGUAAUCGCCGCGAAUGGAAGGGAGGAUAUCAGAAUCCAC
[1]
  apparent Kd: 16.2 nM
[2]
  apparent Kd: 17.5 nM

## AAUGAUGCGAUCUACAGUCGAGGAUUCGAUACCAGCAACGGGCGUUGCCCUUGGCAGCGAGCUACAUGAGGAUCACCCAUGUUAC
[3]
  apparent Kd: 19.9 nM
[4]
  apparent Kd: 34.7 nM

## ACACAGUCAGGAUAUACACAAAAUCUCAGUCUAGUAAGUAAACAUGAGGAUCACCCAUGUAGAAGGGACUUUAA
[5]
  apparent Kd: 6.95 nM
[6]
  apparent Kd: 7.79 nM

## ACACAUAAUCUCGGACAUGAGGAUCACCCAUGUGUCACAAUCAGAAGGCACACUUGACAAGGGAGUGAGGAUAUGAAUACAUUA
[5]
  apparent Kd: 124 nM
[6]
  apparent Kd: 32.7 nM

## ACAGGACUAGUAGGAUAUGCGCCGGUAGUACCCGCAGAAGGACUUUCACGGGUUAUUGUCACAUGAGGAUCACCCAUGUGAGGG
[5]
  apparent Kd: 13.2 nM
[6]
  apparent Kd: 13 nM

## ACAUGAGGAUCACCCAUGUUAAAAGAAGAUAGCAUAUUGGGUAGAAGGUCACAUUUCCAUUAAGUGAAGGAUAUACCAUGAUUC
[1]
  apparent Kd: 12.6 nM
[2]
  apparent Kd: 7.04 nM

## ACAUGAUGCUAGAAGGGCACACAUGAGGAUCACCCAUGUCGAACGAUUCUUCGGGACUAUCGCAUGCAGGAUAUAGCUAAAUCG
[1]
  apparent Kd: 13.2 nM
[2]
  apparent Kd: 8.24 nM

## ACCUAAUAAGGAUAUACGAAAGAGCCACCUGUAAACAACCGACAUGAGGAUCACCCAUGUAGAAGGUAUUAGGU
[5]
  apparent Kd: 4.32 nM
[6]
  apparent Kd: 9.47 nM

## ACCUACGUAGGAUAUACGCAUCGUGGACCGCAUGCCCGUGCACAUGAGGAUCACCCAUGUAGAAGGACGUACGC
[5]
  apparent Kd: 17.1 nM
[6]
  apparent Kd: 22.6 nM

## ACCUGGUGUAAGAAGGAGCAGAUAUAACGGUCGCUAGGAUAUUACCCUUCAAAAUGGGAUCUCACAUGAGGAUCACCCAUGUUA
[5]
  apparent Kd: 143 nM
[6]
  apparent Kd: 218 nM

## ACUAUACAUGAGGAUCACCCAUGUGGUCACAUAUGAGGAUAUAUGCGGCUGUCCCGGUCAAUAGAAGGCAUAUUUA
[1]
  apparent Kd: 52 nM
[2]
  apparent Kd: 53.5 nM

## AGAAAGAAUCAGAAGGCAGAGAUGUCUAUCUACUGAGGAUAUGAAUGACAUGAGGAUCACCCAUGUUGUCAGGCCAGGCCCAAC
[1]
  apparent Kd: 7.78 nM
[2]
  apparent Kd: 9.75 nM

## AGAAGACAUGAGGAUCACCCAUGUGAGGAUAUUACACUAGAAAACAGCCGCGUCUCGGUAAGAAGGCACUAUGG
[5]
  apparent Kd: 33.9 nM
[6]
  apparent Kd: 36.6 nM

## AGCGACAUGAGGAUCACCCAUGUGUUAGCUAAGCCUCUCAGCAGAAGGGAUGGUGUCCCAGAUGAUCAGGAUAUGCUGUUUUUG
[5]
  apparent Kd: 32.2 nM
[6]
  apparent Kd: 23.9 nM

## AGCGUGGAUAAAGGAUAUGUACCGGUAACUACAUGAGGAUCACCCAUGUCUUCAGGCCAAAACCGACAGAAGGUUACUUAUCGC
[5]
  apparent Kd: 21.7 nM
[6]
  apparent Kd: 20.7 nM

## AGUACCGUACGGAAAACAUGAGGAUCACCCAUGUCUAAUUAGAAGGAUAUGCUCUGUAAAUCGACGCAGAAGGUCAGCUAGAAU
[1]
  apparent Kd: 22.5 nM
[2]
  apparent Kd: 19 nM

## AGUACGUCAGGAUAUCGCGUACGAAACAUGAGGAUCACCCAUGUGGUGCCGUGGCUCUAUCGAGAAGGGACUUGGC
[5]
  apparent Kd: 13.3 nM
[6]
  apparent Kd: 12.6 nM

## AGUGCAAUAUAGAAGGCCCAAACAUGAGGAUCACCCAUGUAGGUGUCACUGGUAGUGAAGGCUCGGGAGGAUAUAUCAUCCACA
[1]
  apparent Kd: 32.9 nM
[2]
  apparent Kd: 30.7 nM

## AGUUACAAUGUCAGGAUAUUGCUCCCACGACGGAACAAGAAGGGACAUGAGGAUCACCCAUGUUAGUCUUCGUC
[5]
  apparent Kd: 4.96 nM
[6]
  apparent Kd: 5.98 nM

## AGUUUGGGCGCAGGAUAUCUUCACAUGAGGAUCACCCAUGUCCAUAAGAUAUUUAUGUCAUUUGGAGAGAAGGGCGGUUGUAAU
[1]
  apparent Kd: 55.1 nM
[2]
  apparent Kd: 36.1 nM

## AUAAAUUUUACACGUUGCUACAUGAGGAUCACCCAUGUGUGGAGAAGGGAUCUGCCUACAAGGAAUCAGGAUAUCCAACUGUUC
[1]
  apparent Kd: 32.9 nM
[2]
  apparent Kd: 51.6 nM

## AUAAUAGUAGGAUAUACAUGAGGAUCACCCAUGUGACCGCUCAAAGAUAGCGAUGCUCGUAGAAGGACUGUGGA
[5]
  apparent Kd: 21.3 nM
[6]
  apparent Kd: 21.8 nM

## AUACAGCUAGGAUAUCCGAUAGUAUACAUGAGGAUCACCCAUGUCCUGACGGCCGACCAUGGAGAAGGAGCAGAUA
[5]
  apparent Kd: 42.2 nM
[6]
  apparent Kd: 31.9 nM

## AUAGCCAAACAAGGAUAUACGCGCGUCACAGAAAAUGGGACAUGAGGAUCACCCAUGUGGGAAGAGUAGAAGGUGUUUCCAGAU
[5]
  apparent Kd: 251 nM
[6]
  apparent Kd: 147 nM

## AUAUGAGGAGUGAGGAUAUGAAUCUAACAGAAUAAUCAGAAGGCACAUGAGGAUCACCCAUGUAAAUAUAUGGU
[5]
  apparent Kd: 10.6 nM
[6]
  apparent Kd: 11.5 nM

## AUCAGUGGCUAGGAUAUGUUAGUCAGAUAUACAACAGAAGGAGCGACAUGAGGAUCACCCAUGUUACAGUGGAG
[5]
  apparent Kd: 13 nM
[6]
  apparent Kd: 22.2 nM

## AUCCGUGCAGCAAAUGGAGUGACAUGAGGAUCACCCAUGUAUGAGGAUAUGGCUCCGCCAGGGUACCAGAAGGCAUAAGGGAGG
[1]
  apparent Kd: 908 nM
[2]
  apparent Kd: 627 nM

## AUCGCGACAGGAUAUACAUGAGGAUCACCCAUGUUGAUGAGCGAGCAUCGGACUGAGAGUAGAAGGGUCGGCUC
[5]
  apparent Kd: 9.26 nM
[6]
  apparent Kd: 9.04 nM

## AUCGUGCCAAGAGGAUAUCACCAUUCAAUACCCACAUGAGGAUCACCCAUGUAUGCAGUGUUCCGUGAGAAGGCUUGCAUACCA
[1]
  apparent Kd: 113 nM
[2]
  apparent Kd: 19.4 nM

## AUGUAGUCGGUAGGAUAUACGAGUCUGAUAACAGUAGAAGGACCGAGUACGGCUCCGCAGUACAUGAGGAUCACCCAUGUGAUC
[1]
  apparent Kd: 533 nM
[2]
  apparent Kd: 286 nM

## AUGUCGCAAUGGAAAAGACAUGAGGAUCACCCAUGUCAGCGUAGAAGGACCUUGUCGACUAAUGGGUAGGAUAUACGAGAAUCC
[1]
  apparent Kd: 6.79 nM
[2]
  apparent Kd: 7.2 nM

## AUGUGUAUUGAAGGAUAUGAAGCCGGCAUAAAAUCAGAAGGUCAACUAAUUACACAUGAGGAUCACCCAUGUGAUGACAUGCUU
[5]
  apparent Kd: 17.2 nM
[6]
  apparent Kd: 24.8 nM

## AUUCGAACGGUCAGGAUAUGCGGAAAGACAUCGCAGCAGAAGGGACAUGAGGAUCACCCAUGUAAAGGGCACAA
[5]
  apparent Kd: 36.1 nM
[6]
  apparent Kd: 182 nM

## AUUGUGAUAGCAGGAUAUUGUAUUGGUACAUGAGGAUCACCCAUGUUAAAAUCCUCUUGAUUUAGCAAGAAGGGCUCCAUGGCA
[5]
  apparent Kd: 21.8 nM
[6]
  apparent Kd: 18.3 nM

## CAAUAACAGAAAGGAUAUGGGCUCGAUACAUGAGGAUCACCCAUGUCUCCGUCAACGCUCAGUGCCCAGAAGGUUCCGCAGAAU
[1]
  apparent Kd: 34 nM
[2]
  apparent Kd: 20.2 nM

## CACAGGUCAGUAGGAUAUGCUACAUGAGGAUCACCCAUGUGGUGGUAUAUGCGUCUAGGCGCAAAGCAGAAGGACUUCCAGGUG
[5]
  apparent Kd: 42 nM
[6]
  apparent Kd: 146 nM

## CACCCAACUAUACAUGAGGAUCACCCAUGUUGAAAGUGCAACAGAAGGCCCUACUAAUAUAGGAGGGAGGAUAUGUGAACCGAA
[1]
  apparent Kd: 62.5 nM
[2]
  apparent Kd: 11.4 nM

## CACGCUCACCAGAAGGCAGAGCAUAAAUGACAUGAGGAUCACCCAUGUACGCAGGAGAUCGGGUCUGAGGAUAUGGCAAUAGGC
[1]
  apparent Kd: 21.4 nM
[2]
  apparent Kd: 20.5 nM

## CAGACCCGGAAGAAGGAGGAGACAUAAACACGCCUAGGAUAUACGCCUGAAUAAACGUAAACAUGAGGAUCACCCAUGUCAAAC
[1]
  apparent Kd: 9.5 nM
[2]
  apparent Kd: 8.4 nM

## CAGGAGCUAGAGAAGGAGGUUACGCCCACGGACCUAGGAUAUCUGUUCUGAGUUACAUGAGGAUCACCCAUGUGUCCGCGGUGG
[5]
  apparent Kd: 53.9 nM
[6]
  apparent Kd: 33 nM

## CAUGAGAGAUUGUUUUGUGACUCUAACGAUACCAGAGUAGGACUUCUCCCUUGGCAGCGUGUGACAUGAGGAUCACCCAUGUCCA
[3]
  apparent Kd: 10.6 nM
[4]
  apparent Kd: 11.7 nM

## CCAAAAUCGAAGAAGGCUAUGCGUACCAAUCUUAGAGGAUAUUCGACCUUAGCUAACAUGAGGAUCACCCAUGUGGGAAACACG
[5]
  apparent Kd: 28 nM
[6]
  apparent Kd: 19.5 nM

## CCAGUUACCAGAGGAUAUGAUUCCAGAGUUAAGGGUAUUCACAUGAGGAUCACCCAUGUGCUCCUUCAGAAGGCUGAUAACCCG
[5]
  apparent Kd: 39.8 nM
[6]
  apparent Kd: 49.4 nM

## CCAUGGUUGACGGCCGCCACUCAUUAGUCUUUGAGGUUGGCACAUGAGGAUCACCCAUGUCUGCAGAGGACCGGGUCUCGCCACA
[7]
  apparent Kd: 44.3 nM
[8]
  apparent Kd: 44.2 nM

## CCCAAUUUCCGAGAUAUGGGUCCAACUAAACGAGGACCGGUACGGCCGCCACUCGACUACAAACAUGAGGAUCACCCAUGUAAAG
Designed as: OFF switch for tryptophan, no ligand
  apparent Kd: 17 nM
Ligand present: tryptophan, designed as: OFF switch for tryptophan
  apparent Kd: 17.4 nM

## CCGAACACUUAGAAGGAUUUAAUCUAUAAUUGAAUAGGAUAUAAGGCCUUACGUGCGAAUGAACACAUGAGGAUCACCCAUGUA
[5]
  apparent Kd: 15.1 nM
[6]
  apparent Kd: 12.6 nM

## CCUCGAACGGCAGGAUAUAUUGGUCAAAAUUCUAUAGAAGGGCCUCUCCCUGGAACAUGAGGAUCACCCAUGUGCGCACUUGUG
[1]
  apparent Kd: 57.4 nM
[2]
  apparent Kd: 61.9 nM

## CCUGACAUGAGGAUCACCCAUGUGUGAGCACGAGGACCGGUACGGCCGCCACUCGCGUUGCCGGCCGGACUAUCUGGCGAAGUCA
[7]
  apparent Kd: 32.9 nM
[8]
  apparent Kd: 35.1 nM

## CGACGCUUAGGAUAUUGGUACACCUACAUGAGGAUCACCCAUGUGACUCCUUUACAAGGGCAAGAAGGAAGUUGGU
[5]
  apparent Kd: 110 nM
[6]
  apparent Kd: 221 nM

## CGAUGACAUGAGGAUCACCCAUGUUGCGGUAUUCAAGGAUAUCCUGAGUUUUCAAGCAUUGGAGAAGGUGAUUUCG
[1]
  apparent Kd: 30.1 nM
[2]
  apparent Kd: 26.1 nM

## CGGACCUGAGAGAAGGGCAGCCGACAUGAGGAUCACCCAUGUAAUCGAGGACCAUCCUCAUUUUUGCAGGAUAUCUAUUGUUAU
[5]
  apparent Kd: 35.4 nM
[6]
  apparent Kd: 37.3 nM

## CGGUGGUGAGGAUAUCAAAUGUGGAAGGAGAAGACACCCAGUGAGAAGGCACAUGAGGAUCACCCAUGUACAGC
[5]
  apparent Kd: 10.7 nM
[6]
  apparent Kd: 6 nM

## CGUACAAUUAAGAAGGGACAUUGCUAUAGACUGUCAGGAUAUUAUGUACAUGAGGAUCACCCAUGUAGUAGUCAAGGGUCGGAA
[5]
  apparent Kd: 16.7 nM
[6]
  apparent Kd: 61.7 nM

## CGUUCAGAUCAUGAUAACAUGAGGAUCACCCAUGUGGAAUAAUAGGAUAUGGAGAACAAAAUUAACCAGAAGGAUUAUAACAAA
[1]
  apparent Kd: 70 nM
[2]
  apparent Kd: 44.9 nM
